A selection: hits, their analogues and other compounds. The true share with any hit is near 2.3%.
TRPC4 PAM: positive allosteric modulators of TRPC4, primary screen, cell-based, mouse TRPC4beta, HEK293 mu-opioid, Fluo-4 calcium | DAMGO EC20, Fluo-4 Ca2+ flux; hits give high values | 0.42% of 310,000 active | B-score at 10 µM | Short transient receptor potential channel 4 (Mus musculus), Q9QUQ5;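 active = B-score of calcium response area above 5 SD of library B-scores, with initial fluorescence ratio within 5 SD of library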;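 also: B-score of integrated fluorescence ratio over time as area under calcium response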
TRPC4 block: inhibitors of mouse TRPC4 channel, primary screen, Fluo4 calcium, HEK293 TRPC4beta/mu-opioid cells | AID 2247, 2010 | 0.39% of 300,000 active | DAMGO-evoked Fluo4 calcium flux; hits give low values | Short transient receptor potential channel 4 (Mus musculus), Q9QUQ5 | B-score at 10 µM;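 active = B-score over 3 SD under the library average, no early fluorescence shift, positive overall ratio signal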
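Test system – stable TRPC4beta/mu-opioid receptor HEK293 cells · Probe or stimulus – DAMGO, a submaximal dose followed by a maximal one · Dosing – one concentration per compound · Signal – Fluo4 calcium fluorescence by kinetic imaging, 5 s 1 Hz baseline · Evaluation – per-well B score of integrated baseline-normalized Fluo4 ratio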
TRPC4 act: activators of mouse TRPC4 channel, primary screen, Fluo4 calcium, HEK293 TRPC4beta/mu-opioid cells; Short transient receptor potential channel 4 (Mus musculus), Q9QUQ5; Fluo4 calcium fluorescence; hits give high values; B-score at 10 µM; 0.49% of 310,000 active; AID 2237, 2010;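 active = B-score above 5 SD of library B-scores, and initial fluorescence ratio not above library mean plus 5 SD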;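 also: positive B-score marks a calcium rise read as TRPC4 activation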
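Test system: HEK293 cells stably co-expressing mouse TRPC4beta and mu-opioid receptor | Schedule: Fluo4 dye loading 45 min at room temperature, 110 s recording | Measured by: Kinetic Fluo4 calcium fluorescence, 5 s baseline at 1 Hz | Evaluation: B score of integrated ratio | Controls: Buffer (low) and maximal DAMGO (high)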
TRPC6 inh: mouse TRPC6 channel inhibitors, primary screen, cell-based, HEK293, membrane potential dye; Short transient receptor potential channel 6 (Mus musculus), Q61143; 1.1% of 310,000 active; AID 2553, 2010; ACh-evoked depolarization; hits give low values; B-score at 10 µM;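 active = B-score under library mean minus 3 SD, initial fluorescence not abnormally high, positive integrated signal ratio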;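 also: B-score derived from integrated fluorescence ratio over the kinetic read; more negative B-score means stronger inhibition of depolarization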
TRPC6 act: mouse TRPC6 channel activators, primary screen, cell-based, HEK293, membrane potential dye; AID 2550, 2010; HEK293-TRPC6 membrane potential dye fluorescence; hits give high values; 0.13% of 310,000 active; Short transient receptor potential channel 6 (Mus musculus), Q61143; B-score at 10 µM;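 active = B-score of the integrated fluorescence ratio above library mean plus 3 SD, and starting fluorescence ratio within library mean plus 5 SD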;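 also: higher score means more depolarization so channel activation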
HEK293 TRPC6 ctr: parental HEK293 membrane potential modulation, confirmation, counter-screen for TRPC6 modulator project, cell-based. membrane potential signal change, % at 10 µM. 51% of 2,400 active. membrane potential dye fluorescence. shares compounds with TRPC6 inh;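 active = membrane potential signal moves up or down beyond 5 SD from buffer-only wells, on both duplicate plates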
HEK293 MPD ctr 2: parental HEK293 nonspecific activity of TRPC6 modulators, second screen; shares compounds with TRPC6 inh; 14% of 2,400 active; membrane potential dye fluorescence; after compound, maximal acetylcholine stimulation; inhibition, % at 10 µM;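 active = membrane potential signal drops by more than 5 SD from the mean control signal, in both duplicate plates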;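 also: plate controls were acetylcholine ECmax control wells for no effect and buffer only wells for full effect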
TRPC4 ctr mod: TRPC4 modulation by TRPC6 hit compounds, confirmation, selectivity assay for TRPC6 modulator project, cell-based, HEK293 TRPC4/mu-opioid, membrane potential dye, mouse; shares compounds with TRPC6 inh; membrane potential fluorescence; percent change from control (negative = decrease, positive = increase), % at 10 µM; 69% of 2,400 active;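 active = membrane potential signal moved up or down beyond 5 SD of buffer control wells, in both duplicate plates, actives on both sides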;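 also: plate controls were assay buffer wells for no effect and DAMGO maximal-effect wells for full effect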
TRPC4 ctr inh 2: mouse TRPC4 off-target activity of TRPC6 modulators, second screen; shares compounds with TRPC6 inh; HEK293 TRPC4/mu-opioid, membrane potential dye fluorescence; stimulated with maximal-effect DAMGO; inhibition, % at 10 µM; 55% of 2,400 active;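 active = drop in membrane potential signal beyond 5 SD of the control wells in both duplicate plates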;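 also: TRPC4 counter screen for TRPC6 hits run under conditions tuned for TRPC6 not TRPC4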
TRPC6 inh conf: mouse TRPC6 channel inhibitors, confirmation, HEK293 cells, membrane potential dye, duplicate; 43% of 3,300 active; shares compounds with TRPC6 inh; inhibition, % at 10 µM; ACh-evoked depolarization; AID 488960, 2010;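 active = fluorescence ratio falls more than 5 SD below the full-stimulation control mean, in both duplicate runs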;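 also: integrated fluorescence ratio of peak minus minimum over baseline after agonist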
TRPC6 act conf: mouse TRPC6 channel activators, confirmation, HEK293 cells, membrane potential dye, duplicate. activation, % at 10 µM. HEK293-TRPC6 membrane potential dye fluorescence, FDSS. 11% of 2,800 active. shares compounds with TRPC6 inh;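 active = ratio signal rise beyond 5 SD above unstimulated control wells' mean, seen in both duplicate runs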;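 also: plate controls were buffer EC0 wells for no effect and acetylcholine ECmax response for full effect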
Numbers without * were called inactive; i = inactive; · = no result given; + = active, no number.

SMILES	TRPC4 PAM	TRPC4 block	TRPC4 act	TRPC6 inh	TRPC6 act	HEK293 TRPC6 ctr	HEK293 MPD ctr 2	TRPC4 ctr mod	TRPC4 ctr inh 2	TRPC6 inh conf	TRPC6 act conf
COc1ccc(NCc2nnc(SCC(=O)Nc3cccc(C)c3)o2)cc1	i	i	i	-6.3*	i	i	i	i	i	i	i
N#CC1=C(N)Oc2cc(N)ccc2C1c1ccc(F)cc1F (stereo not given)	i	i	64*	i	39*	121%*	i	i	i	i	27%*
O=C(Nc1cccnc1Cl)c1cccs1	i	i	i	-5.1*	i	i	i	i	i	i	i
CCc1ccc(S(=O)(=O)/N=C2\C=C(NS(=O)(=O)c3ccccc3)C(=O)c3ccccc32)cc1	i	i	i	i	i	·	·	·	·	·	·
COc1cccc(C2=Nc3cccc4cccc(c34)N2)c1	i	i	i	-8.1*	i	-94%*	i	-26%*	74%*	52%*	i
CCOC(=O)/C(=N\Nc1cc(Cl)ccc1Cl)N1CCN(CC)CC1	i	i	i	i	i	·	·	·	·	·	·
CCn1ccc2cc(OC)ccc2c1=S	i	i	i	i	i	·	·	·	·	·	·
Cc1ccc(SCCCCN2CCOCC2)cc1	i	i	i	i	i	·	·	·	·	·	·

Screening results (PubChem)
